Experiment [1] has as its system Rattus norvegicus. In words: Compound was tested for its effect on animals. Value reported as number of rats disrupted in trained rats at a dose of 47 (nmol/kg). The format is functional. A digest of the protocol: (§1)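 Two-lever drug discrimination in food-restricted rats (~80% free-feeding weight) trained on FR 50 to tell saline from LSD tartrate (186 nmol/kg, 0.08 mg/kg ip, 30 min pre-session). Test drugs were given ip in saline, 1 mL/kg. Test sessions ran under extinction, ending at 50 presses on either lever. Testing required 85% training accuracy. Counts of rats tested and disrupted were recorded, plus the percentage selecting the drug lever.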

Experiment [2] has as its system Rattus norvegicus. The experiment can be described thus: Potency in trained rats was determined with relative to reference compound […] at a dose of 186 (nmol/kg). The format is functional.
Experiment [3] deals with Rattus norvegicus. The experiment can be described thus: Compound was tested for its effect on animals. Value reported as number of rats disrupted in trained rats at a dose of 93 (nmol/kg). Type of experiment: functional. The gist of the method: as §1
The test system of experiment [4] is Rattus norvegicus. The experiment can be described thus: Effective dose in trained rats was determined at a dose of 47 (nmol/kg). Type of experiment: functional.
Experiment [5] concerns Rattus norvegicus. The experiment can be described thus: Compound was tested for its effect on animals. Value reported as number of rats disrupted in trained rats at a dose of 465 (nmol/kg). The format is functional. A digest of the protocol: as §1
The subject of experiment [6] is Rattus norvegicus. In words: Compound was tested for its effect on animals. Value reported as number of rats disrupted in trained rats at a dose of 186 (nmol/kg). The format is functional. A digest of the protocol: as §1
Experiment [7] concerns the target T1, 5-hydroxytryptamine receptor 1A (Rattus norvegicus, UniProt P19327).
T1 sequence (P19327 whole entry): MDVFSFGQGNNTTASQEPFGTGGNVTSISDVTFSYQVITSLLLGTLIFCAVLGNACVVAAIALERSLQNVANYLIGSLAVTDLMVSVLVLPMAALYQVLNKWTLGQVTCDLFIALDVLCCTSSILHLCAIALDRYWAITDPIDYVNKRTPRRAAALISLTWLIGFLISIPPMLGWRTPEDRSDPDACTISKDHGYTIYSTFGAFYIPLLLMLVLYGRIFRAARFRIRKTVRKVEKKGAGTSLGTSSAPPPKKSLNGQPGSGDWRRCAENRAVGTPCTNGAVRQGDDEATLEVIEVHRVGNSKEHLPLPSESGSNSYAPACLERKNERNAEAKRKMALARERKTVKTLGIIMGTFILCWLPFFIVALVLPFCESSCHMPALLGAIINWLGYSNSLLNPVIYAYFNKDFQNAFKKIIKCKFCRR
In words: Binding affinity was measured against 5-hydroxytryptamine 1A receptor by displacement of [3H]8-OH-DPAT by lysergic acid amides. A digest of the protocol: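 Rat hippocampal membranes from pooled male Sprague-Dawley rats, preincubated at 37 °C, in 50 mM Tris HCl (pH 7.4) with 0.5 mM Na2EDTA, 0.1% ascorbate and 10 μM pargyline. Competition against 0.75 nM [3H]-8-OH-DPAT for 10 min at 37 °C, then GF/C filtration and scintillation counting. Triplicates. Three to four experiments combined, analysed with EBDA/LIGAND.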
On the technique in general: In a radioligand displacement assay an active substance lowers the binding of a labelled ligand.

The subject of experiment [8] is Rattus norvegicus. In words: Compound was tested for its effect on animals. Value reported as number of rats disrupted in trained rats at a dose of 290 (nmol/kg). The format is functional. A digest of the protocol: as §1
Experiment [9] relates to Rattus norvegicus. The experiment can be described thus: Percentage of animals selecting drug lever in trained rats at a dose 93 (nmol/kg). Type of experiment: functional. A digest of the protocol:
(§2)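 Drug-naive rats held at about 80% of free-feeding weight were trained on a two-lever FR50 food schedule to tell ip LSD tartrate (186 nmol/kg, 0.08 mg/kg) from saline, given 30 min before sessions. Test drugs were given ip in saline (1 mL/kg). Tests ran under extinction and ended at 50 presses on either lever. Rats had to hold 85% correct on training days. Read-out was % selecting the drug lever per dose.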

For experiment [10], the system named is Rattus norvegicus. In words: Compound was tested for its effect on animals. Value reported as number of rats disrupted in trained rats at a dose of 372 (nmol/kg). Type of experiment: functional. A digest of the protocol: as §1
The subject of experiment [11] is Rattus norvegicus. In words: Percentage of animals selecting drug lever in trained rats at a dose 465 (nmol/kg). The format is functional. The gist of the method: as §2
The subject of experiment [12] is Rattus norvegicus. The experiment can be described thus: Percentage of animals selecting drug lever in trained rats at a dose 290 (nmol/kg). The format is functional. A digest of the protocol:
as §1

For experiment [13], the system named is Rattus norvegicus. The experiment can be described thus: Percentage of animals selecting drug lever in trained rats at a dose 372 (nmol/kg). The format is functional. The gist of the method:
as §1

Experiment [14] has as its target 5-hydroxytryptamine receptor 2A (Rattus norvegicus, UniProt P14842). In words: Binding affinity was measured against 5-hydroxytryptamine 2A receptor by displacement of [3H]- ketanserin by lysergic acid amides. A digest of the protocol:
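Rat frontal cortex membranes from pooled male Sprague-Dawley rats, preincubated at 37 °C, in 50 mM Tris HCl (pH 7.4) with 0.5 mM Na2EDTA, 0.1% ascorbate, 10 μM pargyline and 5.7 mM CaCl2. Triplicates. Three to four experiments combined.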

Consider 1 molecule from ChEMBL document CHEMBL1128272, “Stereoselective LSD-like activity in a series of d-lysergic acid amides of (R)- and (S)-2-aminoalkanes” (J Med Chem, 1995).

Chain of 5-hydroxytryptamine receptor 2A (P14842 whole entry): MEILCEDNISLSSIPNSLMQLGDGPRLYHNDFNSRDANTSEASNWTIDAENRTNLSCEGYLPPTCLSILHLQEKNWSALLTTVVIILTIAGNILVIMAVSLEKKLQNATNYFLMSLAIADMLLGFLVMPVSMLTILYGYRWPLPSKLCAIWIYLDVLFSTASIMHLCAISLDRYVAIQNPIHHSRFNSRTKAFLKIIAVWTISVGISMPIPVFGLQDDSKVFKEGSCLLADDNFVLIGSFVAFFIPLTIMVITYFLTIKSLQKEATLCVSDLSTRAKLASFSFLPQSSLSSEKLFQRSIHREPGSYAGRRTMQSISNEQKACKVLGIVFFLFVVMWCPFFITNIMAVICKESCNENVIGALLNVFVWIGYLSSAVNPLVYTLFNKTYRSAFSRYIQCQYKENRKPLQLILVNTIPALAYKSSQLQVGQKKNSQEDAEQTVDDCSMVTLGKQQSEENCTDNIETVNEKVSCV

By ED50 is commonly meant the dose at which the effect has come halfway, by size or by number of responders. Higher therefore signals weaker potency. One may read the Ki as the equilibrium dissociation constant of an inhibitor or competing ligand from its target. Turning to `CC[C@@H](C)NC(=O)[C@@H]1C=C2c3cccc4[nH]cc(c34)C[C@H]2N(C)C1`, the D in the experiment on Rattus norvegicus [1] is given as 10%; in the experiment on Rattus norvegicus [3], 0%; in the experiment with Rattus norvegicus [5], 10%; in the experiment with Rattus norvegicus [6], 27%; in the experiment on Rattus norvegicus [8], 10%; in the experiment with Rattus norvegicus [10] it was 0%. In the experiment with Rattus norvegicus [2], this molecule showed a Potency of 0.39. Also, the 50% effect level with Rattus norvegicus [4] (ED50) was put at a dose of 0.124 µmol/kg. Also, the Ki in experiment [7] is 4.6 nM; in experiment [14], 34 nM. For the same molecule, the SDL in the experiment with Rattus norvegicus [9] is 50%; in the experiment on Rattus norvegicus [11], 100%; with Rattus norvegicus [12], 67%; with Rattus norvegicus [13], 75%.
